Test results from article PMC7909006 (Clinical cancer research : an official journal of the …, 2020).

Columns and labels:
[1] = tested on: peripheral blood immune cells; assay: Pharmacodynamics: fold change in peripheral blood; assay type: in vivo, human
Summary of the method: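 Complete blood counts, including absolute monocyte count, were taken as safety labs before treatment, mid-C1, before C2–C9, then every other cycle and at end of therapy. Patients took the oral agent once daily on a continuous 28-day cycle, dosed by BSA at 400, 600 or 800 mg/m2.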

[2] = tested on: recurrent or refractory acute leukemias or solid tumors including NF1 PN; assay: Tumor response; assay type: in vivo, human
Summary of the method: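 Tumors assessed at baseline (within 14 days before start), then after every even 28-day cycle with the same imaging modality. Criteria were RECIST v1.1 for solid tumors, WHO for brain tumors, and volumetric MRI for NF1 plexiform neurofibromas (baseline, every 4th cycle in year 1, then every 6 cycles). Leukemia was followed by blood and marrow each cycle. Treatment lasted up to two years.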

[3] = patient 2, Osteosarcoma, dose level 1
[4] = patient 3, Ewing Sarcoma, dose level 1
[5] = patient 4, NF1 plexiform neurofibroma, dose level 1
[6] = patient 5, NF1 plexiform neurofibroma, dose level 2
[7] = patient 6, NF1 plexiform neurofibroma, dose level 2
[8] = patient 7, Central Nervous System PNET, dose level 2
[9] = patient 8, Primary brain tumor, dose level 2
[10] = patient 9, NF1 malignant peripheral nerve sheath tumor, dose level 3
[11] = patient 10, Osteosarcoma, dose level 3
[12] = patient 11, Osteosarcoma, dose level 3
[13] = patient 12, Embryonal rhabdomyosarcoma, dose level 3
[14] = patient 13, Acute myeloid leukemia, dose level 3
[15] = patient 14, Spindle cell carcinoma, dose level 3
[16] = patient 15, Aneurysmal fibrous histiocytoma, dose level 3
[17] = patient 16, Glioblastoma, dose level 3

FC(F)(F)c1ccc(CNc2ccc(Cc3c[nH]c4ncc(Cl)cc34)cn2)cn1 [Pexidartinib]
Hemoglobin (Hgb), Med. Fold Change (95% CI) from Day 1 ([1]; 14–16 Days from C1, N=13): 0.97 (0.91, 1.00) | Lymphocytes %, Med. Fold Change (95% CI) from Day 1 ([1]; 14–16 Days from C1, N=13): 0.92 (0.87, 1.25) | Monocytes %, Med. Fold Change (95% CI) from Day 1 ([1]; 14–16 Days from C1, N=13): 0.67 (0.52, 0.89) | Neutrophils % + bands, Med. Fold Change (95% CI) from Day 1 ([1]; 14–16 Days from C1, N=13): 1.08 (0.96, 1.13) | Platelet Count, Med. Fold Change (95% CI) from Day 1 ([1]; 14–16 Days from C1, N=13): 0.97 (0.83, 1.13) | White blood cell (WBC), Med. Fold Change (95% CI) from Day 1 ([1]; 14–16 Days from C1, N=13): 0.85 (0.65, 1.06) | Absolute Immature Granulocyte, Med. Fold Change (95% CI) from Day 1 ([1]; 27–29 Days from C1, N=6): 0.20 (0.00, 2.50) | Immature granulocytes, Med. Fold Change (95% CI) from Day 1 ([1]; 27–29 Days from C1, N=6): 0.24 (0.00, 2.00) | Absolute Eosinophil Count, Med. Fold Change (95% CI) from Day 1 ([1]; 27–29 Days from C1, N=8): 0.63 (0.31, 5.37) | Eosinophils %, Med. Fold Change (95% CI) from Day 1 ([1]; 27–29 Days from C1, N=8): 0.76 (0.48, 4.19) | Absolute Basophil Count, Med. Fold Change (95% CI) from Day 1 ([1]; 27–29 Days from C1, N=9): 0.33 (0.00, 0.67) | Basophils %, Med. Fold Change (95% CI) from Day 1 ([1]; 27–29 Days from C1, N=9): 0.22 (0.00, 0.83) | Absolute Lymphocyte Count, Med. Fold Change (95% CI) from Day 1 ([1]; 27–29 Days from C1, N=10): 0.86 (0.60, 1.21) | Absolute Monocyte Count, Med. Fold Change (95% CI) from Day 1 ([1]; 27–29 Days from C1, N=10): 0.64 (0.26, 0.88) | Absolute Neutrophil Count, Med. Fold Change (95% CI) from Day 1 ([1]; 27–29 Days from C1, N=10): 0.70 (0.46, 1.66) | Hemoglobin (Hgb), Med. Fold Change (95% CI) from Day 1 ([1]; 27–29 Days from C1, N=10): 1.03 (0.95, 1.13) | Lymphocytes %, Med. Fold Change (95% CI) from Day 1 ([1]; 27–29 Days from C1, N=10): 1.28 (0.47, 1.95) | Monocytes %, Med. Fold Change (95% CI) from Day 1 ([1]; 27–29 Days from C1, N=10): 0.84 (0.26, 1.06) | Neutrophils % + bands, Med. Fold Change (95% CI) from Day 1 ([1]; 27–29 Days from C1, N=10): 0.97 (0.78, 1.30) | Platelet Count, Med. Fold Change (95% CI) from Day 1 ([1]; 27–29 Days from C1, N=10): 0.94 (0.79, 1.18) | White blood cell (WBC), Med. Fold Change (95% CI) from Day 1 ([1]; 27–29 Days from C1, N=10): 0.81 (0.58, 1.28) | Sustained partial response, RECIST decrease in longest diameter of target lesion ([2]; 1 patient with peritoneal mesothelioma, 400 mg/m^2/day DL): 67% | Stable disease, number of patients ([2]; 16 patients enrolled): three | Median number of treatment cycles received ([2]; 16 patients, 1 C = 28 days): 1 C | Duration of stable disease prior to disease progression ([2]; one patient with metastatic, rapidly progressive osteosarcoma, 1 C = 28 days): 4 C | Reason Off Treatment ([2]; patient 1, Peritoneal mesothelioma, dose level 1): Remains on Study | Reason Off Treatment [2, 3]: Progressive Disease | Time-point Off Treatment [2, 3]: Cycle 1 Day 23 | Reason Off Treatment [2, 4]: Progressive Disease | Time-point Off Treatment [2, 4]: Cycle 1 Day 28 | Reason Off Treatment [2, 5]: Best Interest of Patient | Time-point Off Treatment [2, 5]: After Cycle 4 | Reason Off Treatment [2, 6]: Withdrawal of Consent | Time-point Off Treatment [2, 6]: After Cycle 1 (took 23 doses) | Reason Off Treatment [2, 7]: Best Interest of Patient | Time-point Off Treatment [2, 7]: After Cycle 6 | Reason Off Treatment [2, 8]: Progressive Disease | Time-point Off Treatment [2, 8]: After Cycle 1 | Reason Off Treatment [2, 9]: Progressive Disease | Time-point Off Treatment [2, 9]: After Cycle 1 | Reason Off Treatment [2, 10]: Progressive Disease | Time-point Off Treatment [2, 10]: Cycle 2 Day 28 | Reason Off Treatment [2, 11]: Progressive Disease | Time-point Off Treatment [2, 11]: Cycle 4 Day 6 | Reason Off Treatment [2, 12]: Progressive Disease | Time-point Off Treatment [2, 12]: Cycle 3 Day 1 | Reason Off Treatment [2, 13]: Progressive Disease | Time-point Off Treatment [2, 13]: Cycle 1 Day 12 | Reason Off Treatment [2, 14]: Progressive Disease | Time-point Off Treatment [2, 14]: Cycle 1 Day 15 | Reason Off Treatment [2, 15]: Progressive Disease | Time-point Off Treatment [2, 15]: Cycle 1 Day 23 | Reason Off Treatment [2, 16]: Progressive Disease | Time-point Off Treatment [2, 16]: Cycle 3 Day 16 | Reason Off Treatment [2, 17]: Progressive Disease | Time-point Off Treatment [2, 17]: Cycle 2 Day 5
